Legend:
[1] = system: Liver microsome; experiment: Drug level in pooled human liver microsomes treated with 10 uM T-5224 assessed as compound formation after 10 mins by HPLC method; assay type: ADME
In short: (§1)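 Pooled human liver microsomes at 0.5 mg protein/mL, or pooled intestinal microsomes at 0.25 mg/mL, in 50 mM Tris-HCl pH 7.5, 8 mM MgCl2, alamethicin, with 2 mM UDPGA. T-5224 at 10 μM, 10 min at 37°C after 5 min preincubation; stopped with acetonitrile. HPLC with UV at 290 nm. Linearity was tested over 0.1–1.0 mg/mL protein and 5–30 min.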

[2] = biological target: T1, UDP-glucuronosyltransferase 1A3 (Homo sapiens, UniProt P35503); experiment: Drug level assessed as human UGT1A3-mediated compound formation from 5 to 50 uM T-5224 after 60 mins in presence of UDP-glucuronic acid using 0.05 to 0.2 mg/ml by HPLC method; assay type: ADME; conditions: recombinant enzyme, 1 h
T1 sequence (P35503 whole entry): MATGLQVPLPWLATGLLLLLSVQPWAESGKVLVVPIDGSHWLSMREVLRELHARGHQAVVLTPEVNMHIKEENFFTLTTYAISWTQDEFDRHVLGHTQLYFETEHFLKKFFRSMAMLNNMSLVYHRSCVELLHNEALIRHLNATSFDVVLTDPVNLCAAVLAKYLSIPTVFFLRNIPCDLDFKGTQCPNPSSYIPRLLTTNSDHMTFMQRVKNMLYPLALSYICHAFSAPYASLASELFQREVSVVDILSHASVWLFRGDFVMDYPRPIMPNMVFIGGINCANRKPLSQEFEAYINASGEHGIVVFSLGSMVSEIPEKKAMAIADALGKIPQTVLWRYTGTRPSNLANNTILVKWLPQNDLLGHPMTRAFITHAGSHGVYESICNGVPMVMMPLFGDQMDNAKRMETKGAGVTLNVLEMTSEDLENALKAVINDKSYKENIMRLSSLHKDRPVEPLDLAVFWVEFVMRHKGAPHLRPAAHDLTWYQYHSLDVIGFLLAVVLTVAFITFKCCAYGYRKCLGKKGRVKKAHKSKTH
In short: (§2)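 Recombinant human UGT microsomes from baculovirus-infected insect cells, 0.1 mg protein/mL, in 50 mM Tris-HCl pH 7.5, 8 mM MgCl2, alamethicin. T-5224 in DMSO (2% v/v final). Preincubated 5 min at 37°C, started with 2 mM UDPGA, run 60 min at 37°C and stopped with acetonitrile. Glucuronides resolved by C18 HPLC with UV at 290 nm. Linearity was checked at 0.05–0.2 mg/mL protein and 10–60 min.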

[3] = biological target: T1, UDP-glucuronosyltransferase 1A3; experiment: Drug level assessed as human UGT1A3-mediated compound formation from 5 to 50 uM T-5224 after 10 to 60 mins in presence of UDP-glucuronic acid by HPLC method; assay type: ADME; conditions: recombinant enzyme; in short: as §2
[4] = biological target: T2, UDP-glucuronosyltransferase 1A8 (Homo sapiens, UniProt Q9HAW9); experiment: Drug level assessed as human UGT1A8-mediated compound formation from 5 to 50 uM T-5224 after 60 mins in presence of UDP-glucuronic acid by HPLC method; assay type: ADME; conditions: recombinant enzyme, 1 h; in short: as §2
T2 sequence (Q9HAW9 whole entry): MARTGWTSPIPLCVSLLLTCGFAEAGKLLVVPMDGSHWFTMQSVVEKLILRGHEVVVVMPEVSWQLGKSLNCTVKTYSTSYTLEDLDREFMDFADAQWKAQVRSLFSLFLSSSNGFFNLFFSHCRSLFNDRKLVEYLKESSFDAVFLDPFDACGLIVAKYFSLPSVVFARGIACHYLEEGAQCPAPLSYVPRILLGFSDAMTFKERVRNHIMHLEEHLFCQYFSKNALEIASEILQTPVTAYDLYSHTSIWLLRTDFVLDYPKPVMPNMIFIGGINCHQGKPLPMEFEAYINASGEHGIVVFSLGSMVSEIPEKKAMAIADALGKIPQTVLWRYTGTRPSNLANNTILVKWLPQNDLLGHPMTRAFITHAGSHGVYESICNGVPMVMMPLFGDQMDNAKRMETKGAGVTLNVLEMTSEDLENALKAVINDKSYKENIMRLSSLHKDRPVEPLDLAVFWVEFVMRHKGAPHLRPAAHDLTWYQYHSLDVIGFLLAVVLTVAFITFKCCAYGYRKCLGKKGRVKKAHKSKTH

[5] = Drug level in pooled human intestinal microsomes treated with 10 uM T-5224 assessed as compound formation after 5 to 30 mins by HPLC method; assay type: ADME, Intestine, Microsome; in short: as §1
[6] = system: Liver microsome; experiment: Drug level in pooled human liver microsomes treated with T-5224 assessed as compound formation in presence of UDPGA by LC-MS/MS method; assay type: ADME
[7] = Drug level in pooled human intestinal microsomes treated with 10 uM T-5224 assessed as compound formation after 10 mins using 0.1 to 1.0 mg/ml microsomal protein content by HPLC method; assay type: ADME, Intestine, Microsome; in short: as §1
[8] = biological target: T3, UDP-glucuronosyltransferase 1A1 (Homo sapiens, UniProt P22309); experiment: Drug level assessed as human UGT1A1-mediated compound formation from 5 to 50 uM T-5224 after 60 mins in presence of UDP-glucuronic acid by HPLC method; assay type: ADME; conditions: recombinant enzyme, 1 h; in short: as §2
T3 sequence (P22309 whole entry): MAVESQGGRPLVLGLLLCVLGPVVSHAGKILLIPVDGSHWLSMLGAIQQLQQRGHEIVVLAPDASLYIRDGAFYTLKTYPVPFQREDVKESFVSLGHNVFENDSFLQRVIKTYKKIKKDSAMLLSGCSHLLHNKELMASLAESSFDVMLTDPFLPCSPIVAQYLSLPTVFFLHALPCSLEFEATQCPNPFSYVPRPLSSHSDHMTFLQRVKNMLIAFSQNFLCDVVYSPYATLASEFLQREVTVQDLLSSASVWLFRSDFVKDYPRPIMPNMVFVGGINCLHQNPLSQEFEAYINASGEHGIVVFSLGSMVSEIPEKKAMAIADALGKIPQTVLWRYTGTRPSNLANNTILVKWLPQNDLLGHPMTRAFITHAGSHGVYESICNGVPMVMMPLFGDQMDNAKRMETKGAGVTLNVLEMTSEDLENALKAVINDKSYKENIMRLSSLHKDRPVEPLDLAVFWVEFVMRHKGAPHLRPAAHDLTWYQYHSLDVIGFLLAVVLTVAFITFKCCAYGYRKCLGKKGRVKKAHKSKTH

[9] = biological target: T2, UDP-glucuronosyltransferase 1A8; experiment: Drug level assessed as human UGT1A8-mediated compound formation from 5 to 50 uM T-5224 after 10 to 60 mins in presence of UDP-glucuronic acid by HPLC method; assay type: ADME; conditions: recombinant enzyme; in short: as §2
[10] = system: Liver microsome; experiment: Drug level in pooled human liver microsomes treated with 10 uM T-5224 assessed as compound formation after 5 to 30 mins by HPLC method; assay type: ADME; in short: as §1
[11] = biological target: T3, UDP-glucuronosyltransferase 1A1; experiment: Drug level assessed as human UGT1A1-mediated compound formation from 5 to 50 uM T-5224 after 60 mins in presence of UDP-glucuronic acid using 0.05 to 0.2 mg/ml by HPLC method; assay type: ADME; conditions: recombinant enzyme, 1 h; in short: as §2
[12] = biological target: T1, UDP-glucuronosyltransferase 1A3; experiment: Drug level assessed as human UGT1A3-mediated compound formation from 5 to 50 uM T-5224 after 60 mins in presence of UDP-glucuronic acid by HPLC method; assay type: ADME; conditions: recombinant enzyme, 1 h; in short: as §2
[13] = biological target: T2, UDP-glucuronosyltransferase 1A8; experiment: Drug level assessed as human UGT1A8-mediated compound formation from 5 to 50 uM T-5224 after 60 mins in presence of UDP-glucuronic acid using 0.05 to 0.2 mg/ml by HPLC method; assay type: ADME; conditions: recombinant enzyme, 1 h; in short: as §2
[14] = biological target: T3, UDP-glucuronosyltransferase 1A1; experiment: Drug level assessed as human UGT1A1-mediated compound formation from 5 to 50 uM T-5224 after 10 to 60 mins in presence of UDP-glucuronic acid by HPLC method; assay type: ADME; conditions: recombinant enzyme; in short: as §2
[15] = system: Liver microsome; experiment: Drug level in pooled human liver microsomes treated with 10 uM T-5224 assessed as compound formation after 10 mins using 0.1 to 1.0 mg/ml microsomal protein content by HPLC method; assay type: ADME; in short: as §1
[16] = Drug level in pooled human intestinal microsomes treated with 10 uM T-5224 assessed as compound formation after 10 mins by HPLC method; assay type: ADME, Intestine, Microsome; in short: as §1

Drug metabolism [1]: metabolite_detected
Drug metabolism [2]: Dose-dependent effect
Drug metabolism [3]: Dose-dependent effect
Drug metabolism [4]: metabolite_detected
Drug metabolism [5]: Dose-dependent effect
Drug metabolism [6]: metabolite_detected
Drug metabolism [7]: Dose-dependent effect
Drug metabolism [8]: metabolite_detected
Drug metabolism [9]: Dose-dependent effect
Drug metabolism [10]: Dose-dependent effect
Drug metabolism [11]: Dose-dependent effect
Drug metabolism [12]: metabolite_detected
Drug metabolism [13]: Dose-dependent effect
Drug metabolism [14]: Dose-dependent effect
Drug metabolism [15]: Dose-dependent effect
Drug metabolism [16]: metabolite_detected
SMILES: O=C(O)CCc1cc(C(=O)c2ccc(OC3CCCC3)cc2O)ccc1OCc1ccc2c(O[C@@H]3O[C@H](C(=O)O)[C@@H](O)[C@H](O)[C@H]3O)noc2c1
